ChEMBL document CHEMBL1151448, “Comparative antianaerobic activities of doripenem determined by MIC and time-kill analysis” (2008)
≈ marks a conversion by molar mass, not a printed value.

Key:
Assay type in all cases: functional
Clostridium cadaveris = test: Antimicrobial activity against Clostridium cadaveris isolated from intra-abdominal infection and pelvic inflammatory disease patients after 48 hrs by agar dilution method
How it was run: (§1)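 CLSI agar dilution on brucella blood agar supplemented with laked sheep blood, hemin and vitamin K. Inocula of about 1 × 10^5 CFU/spot were applied by Steers replicator, and plates were incubated 48 h at 35°C in an anaerobic glove box. MIC was the concentration giving marked growth reduction versus the anaerobic control plate. QC strains were included each run, and β-lactamase was detected by Cefinase disk.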

[1] = system: Paraclostridium bifermentans; test: Antimicrobial activity against Clostridium bifermentans isolated from intra-abdominal infection and pelvic inflammatory disease patients after 48 hrs by agar dilution method; how it was run: as §1
Fusobacterium nucleatum [2] = test: Antimicrobial activity against beta lactamase-positive Fusobacterium nucleatum isolated from intra-abdominal infection and pelvic inflammatory disease patients after 48 hrs by agar dilution method; how it was run: as §1
Clostridium perfringens [3] = test: Antimicrobial activity against Clostridium perfringens isolated from intra-abdominal infection and pelvic inflammatory disease patients after 48 hrs by agar dilution method
How it was run: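 CLSI agar dilution on brucella blood agar supplemented with laked sheep blood, hemin and vitamin K. Inoculum about 1 × 10^5 CFU/spot, applied by Steers replicator. Plates incubated 48 h at 35°C in an anaerobic glove box. MIC is the concentration giving marked growth reduction versus the anaerobic control plate. Standard QC strains included in each run.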

Clostridioides difficile [4] = test: Antimicrobial activity against Clostridium difficile isolated from intra-abdominal infection and pelvic inflammatory disease patients after 48 hrs by time kill analysis
How it was run: (§2)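 Macrodilution in prereduced brucella broth with 5% laked horse blood cells, 5 μg/ml hemin and 1 μg/ml vitamin K1. Final inoculum 10^6 to 10^7 CFU/ml, prepared inside the anaerobe chamber. Vials incubated 48 h at 35°C in a shaking water bath. MIC read by inspecting the time-kill tubes, alongside an antibiotic-free growth control.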

[5] = system: Enterocloster clostridioformis; test: Antimicrobial activity against Clostridium clostridioforme isolated from intra-abdominal infection and pelvic inflammatory disease patients after 48 hrs by agar dilution method; how it was run: as §1
Prevotella disiens = test: Antimicrobial activity against beta lactamase-positive Prevotella disiens isolated from intra-abdominal infection and pelvic inflammatory disease patients after 48 hrs by agar dilution method; how it was run: as §1
Prevotella corporis = test: Antimicrobial activity against beta lactamase-positive Prevotella corporis isolated from intra-abdominal infection and pelvic inflammatory disease patients after 48 hrs by agar dilution method; how it was run: as §1
Prevotella nigrescens = test: Antimicrobial activity against beta lactamase-positive Prevotella nigrescens isolated from intra-abdominal infection and pelvic inflammatory disease patients after 48 hrs by agar dilution method; how it was run: as §1
[6] = system: Prevotella melaninogenica; test: Antimicrobial activity against beta lactamase-positive Prevotella melaninogenica isolated from intra-abdominal infection and pelvic inflammatory disease patients after 48 hrs by agar dilution method; how it was run: as §1
[7] = system: Bacteroides thetaiotaomicron; test: Antimicrobial activity against beta lactamase-positive Bacteroides thetaiotaomicron isolated from intra-abdominal infection and pelvic inflammatory disease patients after 48 hrs by agar dilution method; how it was run: as §1
Prevotella intermedia [8] = test: Antimicrobial activity against beta lactamase-positive Prevotella intermedia isolated from intra-abdominal infection and pelvic inflammatory disease patients after 48 hrs by time kill analysis
How it was run: (§3)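 The MIC was read by inspecting macrodilution time-kill tubes. Vials held prereduced brucella broth with 5% laked horse blood cells, hemin 5 μg/ml and vitamin K1 1 μg/ml. Final inoculum was 10^6–10^7 CFU/ml, prepared inside the anaerobe chamber. Vials were incubated 48 h at 35°C in a shaking water bath.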

[9] = system: Porphyromonas asaccharolytica; test: Antimicrobial activity against Porphyromonas asaccharolyticus isolated from intra-abdominal infection and pelvic inflammatory disease patients after 48 hrs by agar dilution method; how it was run: as §1
Phocaeicola vulgatus = test: Antimicrobial activity against beta lactamase-positive Bacteroides vulgatus isolated from intra-abdominal infection and pelvic inflammatory disease patients after 48 hrs by agar dilution method; how it was run: as §1
Bacteroides fragilis [10] = test: Antimicrobial activity against beta lactamase-positive Bacteroides fragilis isolated from intra-abdominal infection and pelvic inflammatory disease patients after 48 hrs by agar dilution method; how it was run: as §1
Prevotella intermedia [11] = test: Antimicrobial activity against beta lactamase-positive Prevotella intermedia isolated from intra-abdominal infection and pelvic inflammatory disease patients after 48 hrs by agar dilution method; how it was run: as §1
Prevotella buccae = test: Antimicrobial activity against beta lactamase-positive Prevotella buccae isolated from intra-abdominal infection and pelvic inflammatory disease patients after 48 hrs by agar dilution method; details: Segatella buccae; how it was run: as §1
Bacteroides ovatus = test: Antimicrobial activity against beta lactamase-positive Bacteroides ovatus isolated from intra-abdominal infection and pelvic inflammatory disease patients after 48 hrs by agar dilution method; how it was run: as §1
Porphyromonas gingivalis = test: Antimicrobial activity against Porphyromonas gingivalis isolated from intra-abdominal infection and pelvic inflammatory disease patients after 48 hrs by agar dilution method; how it was run: as §1
[12] = system: Peptostreptococcus anaerobius; test: Antimicrobial activity against Peptostreptococcus anaerobius isolated from intra-abdominal infection and pelvic inflammatory disease patients after 48 hrs by agar dilution method; how it was run: as §1
Finegoldia magna [13] = test: Antimicrobial activity against Finegoldia magna isolated from intra-abdominal infection and pelvic inflammatory disease patients after 48 hrs by agar dilution method; how it was run: as §1
[14] = system: Bacteroides thetaiotaomicron; test: Antimicrobial activity against beta lactamase-positive Bacteroides thetaiotaomicron isolated from intra-abdominal infection and pelvic inflammatory disease patients after 48 hrs by time kill analysis; how it was run: as §3
Finegoldia magna [15] = test: Antimicrobial activity against beta lactamase-positive Finegoldia magna isolated from intra-abdominal infection and pelvic inflammatory disease patients after 48 hrs by time kill analysis; how it was run: as §3
[16] = system: Peptoniphilus asaccharolyticus; test: Antimicrobial activity against Peptoniphilus asaccharolyticus isolated from intra-abdominal infection and pelvic inflammatory disease patients after 48 hrs by agar dilution method; how it was run: as §1
Porphyromonas levii = test: Antimicrobial activity against Porphyromonas levii isolated from intra-abdominal infection and pelvic inflammatory disease patients after 48 hrs by agar dilution method; how it was run: as §1
[17] = system: Clostridium paraputrificum; test: Antimicrobial activity against Clostridium paraputrificum isolated from intra-abdominal infection and pelvic inflammatory disease patients after 48 hrs by agar dilution method; how it was run: as §1
[18] = system: Paeniclostridium sordellii; test: Antimicrobial activity against Clostridium sordellii isolated from intra-abdominal infection and pelvic inflammatory disease patients after 48 hrs by agar dilution method; details: Paraclostridium sordellii; how it was run: as §1
[19] = system: Fusobacterium necrophorum; test: Antimicrobial activity against Fusobacterium necrophorum isolated from intra-abdominal infection and pelvic inflammatory disease patients after 48 hrs by agar dilution method; how it was run: as §1
[20] = system: Parabacteroides distasonis; test: Antimicrobial activity against beta lactamase-positive Bacteroides distasonis isolated from intra-abdominal infection and pelvic inflammatory disease patients after 48 hrs by agar dilution method; how it was run: as §1
Clostridioides difficile [21] = test: Antimicrobial activity against Clostridium difficile isolated from intra-abdominal infection and pelvic inflammatory disease patients after 48 hrs by agar dilution method; how it was run: as §1
Clostridium perfringens [22] = test: Antimicrobial activity against Clostridium perfringens isolated from intra-abdominal infection and pelvic inflammatory disease patients after 48 hrs by time kill analysis; how it was run: as §2
Prevotella bivia = test: Antimicrobial activity against beta lactamase-positive Prevotella bivia isolated from intra-abdominal infection and pelvic inflammatory disease patients after 48 hrs by agar dilution method; how it was run: as §1
Prevotella denticola = test: Antimicrobial activity against beta lactamase-positive Prevotella denticola isolated from intra-abdominal infection and pelvic inflammatory disease patients after 48 hrs by agar dilution method; how it was run: as §1
Fusobacterium varium = test: Antimicrobial activity against Fusobacterium varium isolated from intra-abdominal infection and pelvic inflammatory disease patients after 48 hrs by agar dilution method; how it was run: as §1
Parvimonas micra = test: Antimicrobial activity against Micromonas micros isolated from intra-abdominal infection and pelvic inflammatory disease patients after 48 hrs by agar dilution method; how it was run: as §1
Bacteroides fragilis [23] = test: Antimicrobial activity against beta lactamase-positive Bacteroides fragilis isolated from intra-abdominal infection and pelvic inflammatory disease patients after 48 hrs by time kill analysis; how it was run: as §3
Thomasclavelia ramosa = test: Antimicrobial activity against Clostridium ramosum isolated from intra-abdominal infection and pelvic inflammatory disease patients after 48 hrs by agar dilution method; how it was run: as §1
Anaerococcus prevotii = test: Antimicrobial activity against Anaerococcus prevotii isolated from intra-abdominal infection and pelvic inflammatory disease patients after 48 hrs by agar dilution method; how it was run: as §1
Fusobacterium mortiferum = test: Antimicrobial activity against beta lactamase-positive Fusobacterium mortiferum isolated from intra-abdominal infection and pelvic inflammatory disease patients after 48 hrs by agar dilution method; how it was run: as §1
Anaerococcus tetradius = test: Antimicrobial activity against Anaerococcus tetradius isolated from intra-abdominal infection and pelvic inflammatory disease patients after 48 hrs by agar dilution method; how it was run: as §1
[Clostridium] innocuum = Antimicrobial activity against Clostridium innocuum isolated from intra-abdominal infection and pelvic inflammatory disease patients after 48 hrs by agar dilution method; how it was run: as §1
Fusobacterium nucleatum [24] = test: Antimicrobial activity against beta lactamase-positive Fusobacterium nucleatum isolated from intra-abdominal infection and pelvic inflammatory disease patients after 48 hrs by time kill analysis; how it was run: as §3

In the case of `Cc1ncc([N+](=O)[O-])n1CCO` [METRONIDAZOLE], the MIC (Clostridium cadaveris) is reported as 0.25 µg/mL (≈ 1.46 µM), the MIC [1] is reported as 0.25 µg/mL (≈ 1.46 µM) and the MIC (Fusobacterium nucleatum [2]) is reported as ≤ 0.125 µg/mL. The MIC50 (Fusobacterium nucleatum [2]) was ≤ 0.125 µg/mL, the MIC90 (Fusobacterium nucleatum [2]) was ≤ 0.125 µg/mL and the MIC50 (Clostridium perfringens [3]) was 1 µg/mL (≈ 5.84 µM). For the same molecule, the MIC90 (Clostridium perfringens [3]) was 2 µg/mL (≈ 11.7 µM), the MIC (Clostridioides difficile [4]) was 0.5 µg/mL (≈ 2.92 µM) and the MIC [5] was ≤ 0.125 µg/mL. It also gave an MIC (Prevotella disiens) of 0.5 µg/mL (≈ 2.92 µM), an MIC50 (Prevotella disiens) of 0.5 µg/mL (≈ 2.92 µM) and an MIC90 (Prevotella disiens) of 2 µg/mL (≈ 11.7 µM). It also gave an MIC50 (Prevotella corporis) of 0.5 µg/mL (≈ 2.92 µM), an MIC90 (Prevotella corporis) of 1 µg/mL (≈ 5.84 µM) and an MIC50 (Prevotella nigrescens) of 0.5 µg/mL (≈ 2.92 µM). For the same molecule, the MIC90 (Prevotella nigrescens) was 1 µg/mL (≈ 5.84 µM), the MIC50 [6] was 0.5 µg/mL (≈ 2.92 µM) and the MIC90 [6] was 1 µg/mL (≈ 5.84 µM). The MIC50 [7] was 1 µg/mL (≈ 5.84 µM), the MIC90 [7] was 1 µg/mL (≈ 5.84 µM) and the MIC (Prevotella intermedia [8]) was 0.5 µg/mL (≈ 2.92 µM). The MIC [9] was ≤ 0.125 µg/mL, the MIC50 (Phocaeicola vulgatus) was 0.5 µg/mL (≈ 2.92 µM) and the MIC90 (Phocaeicola vulgatus) was 1 µg/mL (≈ 5.84 µM). The MIC50 (Bacteroides fragilis [10]) was 1 µg/mL (≈ 5.84 µM), the MIC90 (Bacteroides fragilis [10]) was 1 µg/mL (≈ 5.84 µM) and the MIC50 (Prevotella intermedia [11]) was 0.5 µg/mL (≈ 2.92 µM). The MIC90 (Prevotella intermedia [11]) was 2 µg/mL (≈ 11.7 µM), the MIC50 (Prevotella buccae) was 1 µg/mL (≈ 5.84 µM) and the MIC90 (Prevotella buccae) was 1 µg/mL (≈ 5.84 µM). For the same molecule, the MIC50 (Bacteroides ovatus) was 1 µg/mL (≈ 5.84 µM), the MIC90 (Bacteroides ovatus) was 2 µg/mL (≈ 11.7 µM) and the MIC (Porphyromonas gingivalis) was ≤ 0.125 µg/mL. The MIC50 [12] was 0.5 µg/mL (≈ 2.92 µM), the MIC90 [12] was 1 µg/mL (≈ 5.84 µM) and the MIC50 (Finegoldia magna [13]) was 0.5 µg/mL (≈ 2.92 µM). For the same molecule, the MIC90 (Finegoldia magna [13]) was 1 µg/mL (≈ 5.84 µM), the MIC [14] was 1 µg/mL (≈ 5.84 µM) and the MIC (Finegoldia magna [15]) was 1 µg/mL (≈ 5.84 µM). For the same molecule, the MIC50 [16] was 1 µg/mL (≈ 5.84 µM), the MIC90 [16] was 1 µg/mL (≈ 5.84 µM) and the MIC (Porphyromonas levii) was ≤ 0.125 µg/mL. The MIC [17] was 0.5 µg/mL (≈ 2.92 µM), the MIC [18] was 0.5 µg/mL (≈ 2.92 µM) and the MIC [19] was ≤ 0.125 µg/mL. For the same molecule, the MIC50 [19] was ≤ 0.125 µg/mL, the MIC90 [19] was ≤ 0.125 µg/mL and the MIC [20] was 1 µg/mL (≈ 5.84 µM). It also gave an MIC50 [20] of 1 µg/mL (≈ 5.84 µM), an MIC90 [20] of 1 µg/mL (≈ 5.84 µM) and an MIC50 (Clostridioides difficile [21]) of 0.5 µg/mL (≈ 2.92 µM). For the same molecule, the MIC90 (Clostridioides difficile [21]) was 0.5 µg/mL (≈ 2.92 µM), the MIC (Clostridium perfringens [22]) was 2 µg/mL (≈ 11.7 µM) and the MIC50 (Prevotella bivia) was 2 µg/mL (≈ 11.7 µM). For the same molecule, the MIC90 (Prevotella bivia) was 2 µg/mL (≈ 11.7 µM), the MIC50 (Prevotella denticola) was 0.5 µg/mL (≈ 2.92 µM) and the MIC90 (Prevotella denticola) was 1 µg/mL (≈ 5.84 µM). The MIC50 (Fusobacterium varium) was 0.25 µg/mL (≈ 1.46 µM), the MIC90 (Fusobacterium varium) was 0.5 µg/mL (≈ 2.92 µM) and the MIC50 (Parvimonas micra) was 0.25 µg/mL (≈ 1.46 µM). It also gave an MIC90 (Parvimonas micra) of 0.5 µg/mL (≈ 2.92 µM), an MIC (Bacteroides fragilis [23]) of 2 µg/mL (≈ 11.7 µM) and an MIC50 (Thomasclavelia ramosa) of 2 µg/mL (≈ 11.7 µM). For the same molecule, the MIC (Anaerococcus prevotii) was 0.25 µg/mL (≈ 1.46 µM), the MIC (Fusobacterium mortiferum) was ≤ 0.125 µg/mL and the MIC50 (Fusobacterium mortiferum) was ≤ 0.125 µg/mL. The MIC90 (Fusobacterium mortiferum) was ≤ 0.125 µg/mL, the MIC50 (Anaerococcus tetradius) was 2 µg/mL (≈ 11.7 µM) and the MIC50 ([Clostridium] innocuum) was 1 µg/mL (≈ 5.84 µM). The MIC (Fusobacterium nucleatum [24]) was 0.016 µg/mL (≈ 0.0935 µM).
